Assay results reported in ChEMBL document CHEMBL1125777, “Nonpeptidic angiotensin II antagonists: synthesis and in vitro activity of a series of novel naphthalene and tetrahydronaphthalene derivatives” (J Med Chem, 1991).

Tests used:
[1] = biological target: T1, Type-1 angiotensin II receptor B (Rattus norvegicus, UniProt P29089); test: Binding affinity against angiotensin II receptor in rat smooth muscle cell preparations
T1 sequence (P29089 whole entry): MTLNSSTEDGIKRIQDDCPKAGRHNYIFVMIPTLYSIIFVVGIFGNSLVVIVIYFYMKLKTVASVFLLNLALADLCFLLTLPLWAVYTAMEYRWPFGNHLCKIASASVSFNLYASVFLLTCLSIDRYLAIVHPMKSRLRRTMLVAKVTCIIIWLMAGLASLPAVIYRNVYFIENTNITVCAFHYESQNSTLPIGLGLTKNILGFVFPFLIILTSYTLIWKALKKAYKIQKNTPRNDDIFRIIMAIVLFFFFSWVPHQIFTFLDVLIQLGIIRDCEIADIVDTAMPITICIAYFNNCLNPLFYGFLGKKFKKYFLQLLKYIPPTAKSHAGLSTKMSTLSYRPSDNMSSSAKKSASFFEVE
How it was run: (§1)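 Membranes from cultured rat aortic smooth muscle cells (passages 5-20, DMEM with 15% FCS). Bound/free separated by filtration, filter radioactivity counted. Nonspecific binding defined with 1 μM unlabeled AII. IC50 from four-parameter logistic fit. Duplicate tests.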

Oryctolagus cuniculus = species on record: Oryctolagus cuniculus; test: Inhibition of all induced contractions of rabbit aortic rings; type: functional; settings: Aorta
How it was run: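 Thoracic aorta rings (2-3 mm) from male Chinchilla rabbits (2-2.5 kg), 2 g resting tension, modified Krebs-Henseleit, 37 °C, 95% O2/5% CO2, equilibrated ≥1 h. Isometric contraction to 10 nM angiotensin II every 20 min. After two control responses, graded compound concentrations (3-4 per ring) applied 5 min before each challenge. DMSO vehicle controls.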

[2] = biological target: T1, Type-1 angiotensin II receptor B; test: Binding affinity against Angiotensin II receptor in rat smooth muscle cell preparations
How it was run: as §1, with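 “FCS). 20-60 μg protein incubated 60 min at 25 or 30 °C with radiotracer (150 pM) and varying unlabeled competitor concentrations.” for “FCS).”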

| SMILES | IC50 [1] [µM] | IC50 (Oryctolagus cuniculus) [µM] | IC50 [2] [µM] |
| --- | --- | --- | --- |
| CCCCc1nc(CO)c(Cl)n1Cc1ccc2c(c1)CCC(C(=O)O)C2 (stereo not given) | 1.1 | 0.3 |  |
| CCCCc1nc(CO)c(Cl)n1Cc1ccc2c(c1)CCC(C)(C(=O)O)C2 (stereo not given) | 2.8 | 2.7 |  |
| CCCCc1nc(CO)c(Cl)n1Cc1ccc2c(c1)CCC(c1nnn[nH]1)C2 (stereo not given) |  | 0.56 |  |
| CCCCc1nc(Cl)c(CO)n1Cc1ccc2ccc(-c3nn[nH]n3)cc2c1 |  |  | 20 |
| CCCCc1nc(Cl)c(CO)n1Cc1ccc2c(c1)CCC(C(=O)O)C2 (stereo not given) | 8.9 | 1.2 |  |
| CCCCc1nc(Cl)c(CO)n1Cc1ccc2c(c1)CCC(c1nnn[nH]1)C2 (stereo not given) | 5.4 | 1.9 |  |
| CCCCc1nc(Cl)c(CO)n1Cc1ccc2c(c1)CCC(C)(C(=O)O)C2 (stereo not given) |  | 2.2 |  |
| CCCCc1nc(Cl)c(CO)n1Cc1cccc2c(-c3nn[nH]n3)cccc12 | 1.1 | 0.7 |  |
| CCCCc1nc(Cl)c(CO)n1Cc1cccc2cc(-c3nnn[nH]3)ccc12 | 4.1 | 2.6 |  |
| CCCCc1nc(Cl)c(CO)n1Cc1ccc2cc(-c3nn[nH]n3)ccc2c1 | 0.6 | 1.6 |  |
| CCCCc1nc(CO)c(Cl)n1Cc1ccc2cc(-c3nnn[nH]3)ccc2c1 |  | 0.12 | 0.2 |
| CCCCc1nc(Cl)c(CO)n1Cc1ccc(-c2ccccc2-c2nnn[nH]2)cc1 [LOSARTAN] |  | 0.024 |  |
